Screening results as filed in PubChem BioAssay.
EphB4 ephrin blk: EphB4-ephrin-B2 interaction antagonism | 0.15% of 97,000 active | AID 720 | P54760 | EphB4 LBD / TNYL-RAW-Alexa532 peptide, fluorescence polarization | inhibition, % at 7 µM;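 active = inhibition above the screen-wide mean inhibition plus 3 SD, cut at about 15% in these data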;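 also: 0% = DMSO wells and 100% = excess unlabeled TNYL-RAW peptide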
GALR2 ag: agonists of human galanin receptor 2 (GALR2); O43603; GALR2-expressing cells, agonist activation read-out; activation, % (no concentration beside the values); 0.48% of 140,000 active; in the data active = activation above about 5%, passing the limit was not always enough;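 also: 0% = vehicle buffer wells and 100% = reference agonist at full effect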
Target sequence (O43603 whole entry, looked up): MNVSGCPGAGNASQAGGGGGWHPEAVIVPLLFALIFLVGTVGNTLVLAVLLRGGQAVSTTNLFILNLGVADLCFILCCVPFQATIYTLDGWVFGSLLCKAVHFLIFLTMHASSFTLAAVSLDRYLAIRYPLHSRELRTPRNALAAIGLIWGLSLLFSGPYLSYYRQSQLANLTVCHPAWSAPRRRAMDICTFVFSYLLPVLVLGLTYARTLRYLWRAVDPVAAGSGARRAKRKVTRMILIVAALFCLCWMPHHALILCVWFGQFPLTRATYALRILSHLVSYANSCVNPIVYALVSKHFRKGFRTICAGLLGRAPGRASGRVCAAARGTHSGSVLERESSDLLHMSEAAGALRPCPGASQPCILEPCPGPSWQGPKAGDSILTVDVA
Rev-RRE block: disrupts HIV-1 Rev binding to RRE RNA; P05866; Rev peptide-RRE RNA binding, FRET; inhibition, % at 8 µM; 0.79% of 97,000 active; AID 704;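 active = inhibition above the screen-wide mean plus 3 SD, cut at about 35% in these data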;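 also: 0% = median DMSO wells and 100% = median Neomycin B control wells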
Target sequence (P05866 whole entry, looked up): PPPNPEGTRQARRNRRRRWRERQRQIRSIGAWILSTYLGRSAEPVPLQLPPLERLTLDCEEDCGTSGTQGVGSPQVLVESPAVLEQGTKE
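System: Cy5-labelled duplex RRE RNA binding fluorescein-labelled HIV Rev peptide; Signal: fluorescein-to-Cy5 FRET, 480 nm excitation; Also added: labelled Rev peptide; Compound: one concentration, 8 µM nominal; Buffer or medium: HEPES pH 7.5 salt buffer with EDTA; Read-out: % inhibition of FRET ratio versus controls; Schedule: 5 min preincubation and 15 min binding, 25 °C.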
GALR2 antag: antagonists of human galanin receptor 2 (GALR2); GALR2-expressing cells, antagonist mode; inhibition, % at 4 µM; 0.39% of 140,000 active; in the data active = inhibition above about 27%;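 also: cells stimulated with galanin 1-16 at roughly its EC80; 0% = agonist challenge control and 100% = basal control without agonist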
S1P2 ag: activates the human S1P2 receptor. O95136. S1P2-expressing cell line, agonist reporter read-out. activation, % at 4.5 µM. 0.46% of 97,000 active. AID 729; in the data active = activation above about 16%;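 also: 0% = vehicle low control and 100% = maximal reference agonist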
S1P2 antag: S1P2 (human) receptor antagonism; inhibition, % at 5 µM; 0.21% of 97,000 active; O95136; cell-based S1P2 antagonist assay, inhibition at 5 uM; in the data active = inhibition above about 45%;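 also: CRE beta-lactamase reporter cells expressing human S1P2 stimulated with S1P; 0% = agonist at EC80 alone and 100% = agonist plus reference antagonist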
* hit, by the source's call; [ ] = another dose, or the depositor's remark. The list is not random: actives were taken first. Their share in the collection is about 1.7%.

`C/C(O)=c1/ccc2cccc3nc(C)nc1c23` gave EphB4 ephrin blk 2.5, GALR2 ag 1.1, Rev-RRE block 91.1*[fluorescence artefact?], GALR2 antag -11.2, S1P2 ag 12.6 and S1P2 antag 3.6.
For Cc1oc(C)c2c(=O)ccc3c(c12)OC(N)=C(C#N)C3c1ccccc1Cl (stereo not drawn) the results were EphB4 ephrin blk 0.9, GALR2 ag 0.4, Rev-RRE block 96.8*[fluorescence artefact?], GALR2 antag 6.3, S1P2 ag -12.7 and S1P2 antag 11.4.
`Cc1c(C(=O)Oc2cccc3ccccc23)cnn1-c1ccccc1` gave EphB4 ephrin blk 4.0, GALR2 ag -3.1, Rev-RRE block 19.1, GALR2 antag -1.1, S1P2 ag -4.7 and S1P2 antag -0.5.
`CCOC(=O)c1ccc2[nH]cc(C(C)=O)c(=O)c2c1` gave EphB4 ephrin blk -3.4, GALR2 ag -5.2, Rev-RRE block 52.7*, GALR2 antag 13.0, S1P2 ag -4.4 and S1P2 antag -5.8.
`Cc1ccc2nc3c(cc2c1)c(NC(=O)c1ccccn1)nn3CC(C)C` gave EphB4 ephrin blk 0.8, GALR2 ag 2.7, Rev-RRE block 8.6, GALR2 antag -11.1, S1P2 ag 18.6* and S1P2 antag -22.5.
For CCN(CC)c1ccc2cc(C(C)=O)c(=O)oc2c1 the results were EphB4 ephrin blk 0.9, GALR2 ag 2.7, Rev-RRE block 126.1*[fluorescence artefact?], GALR2 antag 4.7, S1P2 ag 0.7 and S1P2 antag 16.8.
`CCSC1=N/C(=C\c2ccc(-c3ccccc3[N+](=O)[O-])o2)C(=O)S1` gave EphB4 ephrin blk 3.1, GALR2 ag -1.3, Rev-RRE block 53.9*, GALR2 antag 10.5, S1P2 ag -4.7 and S1P2 antag -12.1.
CCN1C(=C2C(=O)c3ccccc3C2=O)C=Cc2ccccc21 was read as EphB4 ephrin blk -7.1, GALR2 ag -1.0, Rev-RRE block 13.0, GALR2 antag -3.8, S1P2 ag -5.5 and S1P2 antag -13.6.
`CNC(=S)N(Cc1ccc(OC)cc1)C1CC(=O)N(c2ccc(Cl)cc2)C1=O` (stereo not drawn) gave EphB4 ephrin blk 8.6, GALR2 ag -1.0, Rev-RRE block 12.0, GALR2 antag -10.8, S1P2 ag -5.8 and S1P2 antag 8.4.
Cc1ccc2nc3sc(C(=O)N4CCCc5ccccc54)c(N)c3cc2c1 was read as EphB4 ephrin blk -0.2, GALR2 ag -1.6, Rev-RRE block 48.6*, GALR2 antag -2.4, S1P2 ag -3.6 and S1P2 antag -6.3.
For COc1ccc(C(=O)NC(=S)Nc2cc(C)ccn2)cc1[N+](=O)[O-] the results were GALR2 ag 0.3 and GALR2 antag 3.0.
CC(=O)Nc1cccc2c1C(=O)N(c1cccc(C)c1)C2=O was read as EphB4 ephrin blk 6.3, GALR2 ag -0.4, Rev-RRE block 1.9, GALR2 antag 8.1, S1P2 ag -5.2 and S1P2 antag -5.0.
FC(F)(F)c1cccc(-n2cccc2/C=N/n2cnnc2)c1 was read as EphB4 ephrin blk -4.7, GALR2 ag -1.7, Rev-RRE block -0.9, GALR2 antag -6.2, S1P2 ag -3.3 and S1P2 antag 18.7.
`COc1ccc(-c2cc(=O)oc3c(C)c(O)c(CN(C)C)cc23)cc1` gave EphB4 ephrin blk 7.0, GALR2 ag -1.1, Rev-RRE block 38.9*, GALR2 antag 12.5, S1P2 ag -3.2 and S1P2 antag 18.5.
O=C(Cn1ccc2ccccc2c1=O)NCCC(=O)Nc1ccc2c(c1)OCCO2 was read as EphB4 ephrin blk 3.8, GALR2 ag -1.1, Rev-RRE block 5.2, GALR2 antag 11.4, S1P2 ag -3.0 and S1P2 antag 15.9.
For COc1ccc(N2CCN(c3ncnc4c3cnn4-c3ccc(C)cc3C)CC2)cc1 the results were EphB4 ephrin blk 2.6, GALR2 ag -1.1, Rev-RRE block -1.2, GALR2 antag 5.2, S1P2 ag -4.5 and S1P2 antag 9.8.
`Cc1nn(-c2cccc(C(F)(F)F)c2)c(Cl)c1/C=N/n1cnnc1` gave EphB4 ephrin blk -4.3, GALR2 ag -1.6, Rev-RRE block 36.1*, GALR2 antag 3.2, S1P2 ag -6.4 and S1P2 antag 4.3.
Screening CCC(C)N1C(=O)/C(=C/c2c(NCCCOC(C)C)nc3c(C)cccn3c2=O)SC1=S (stereo not drawn) returned EphB4 ephrin blk -8.0, GALR2 ag -0.9, Rev-RRE block 126.1*[fluorescence artefact?], GALR2 antag -0.8, S1P2 ag -8.0 and S1P2 antag 23.0.
Screening N#CC(c1nc2ccccc2nc1N1CCCC1)S(=O)(=O)c1cccs1 (stereo not drawn) returned EphB4 ephrin blk -3.0, GALR2 ag -0.7, Rev-RRE block 42.4*, GALR2 antag -1.4, S1P2 ag -1.2 and S1P2 antag -34.0.
Cc1ccccc1OCCn1cc(/C=C(\C#N)C(=O)NCc2ccco2)c2ccccc21 was read as GALR2 ag 1.4 and GALR2 antag -5.0.
Screening Cc1nc2nc(-c3ccc(Cl)cc3)cn2nc1C returned EphB4 ephrin blk 6.2, GALR2 ag 2.1, Rev-RRE block 12.0, GALR2 antag -6.2, S1P2 ag 1.7 and S1P2 antag 0.7.
Screening CCOC(=O)C1=C(CSc2nc3c(cc2C#N)CCC3)OC(N)=C(C#N)C1c1ccccc1 (stereo not drawn) returned EphB4 ephrin blk 6.0, GALR2 ag -2.6, Rev-RRE block 21.0, GALR2 antag 6.7, S1P2 ag 0.8 and S1P2 antag 9.2.
CC(C)CC1(C)NC(=O)N(CCN2C(=O)c3ccccc3C2=O)C1=O (stereo not drawn) was read as EphB4 ephrin blk 3.1, GALR2 ag -1.8, Rev-RRE block 5.4, GALR2 antag -2.4, S1P2 ag -2.7 and S1P2 antag 5.9.
For COc1cc(NC(=O)Cc2ccc([N+](=O)[O-])cc2)c(C(=O)O)cc1OC the results were GALR2 ag -0.5 and GALR2 antag 0.6.
For COc1ccc(C2C=C(c3ccc(C)cc3)Nc3ncnn32)cc1 (stereo not drawn) the results were EphB4 ephrin blk -0.5, GALR2 ag -1.4, Rev-RRE block 56.0*, GALR2 antag 19.0, S1P2 ag -6.8 and S1P2 antag 20.1.
C=CCOC(=O)C1=C(C)NC(SCC(N)=O)=C(C#N)C1c1cccs1 (stereo not drawn) was read as GALR2 ag -0.8 and GALR2 antag -3.3.
For CCC(=O)Nc1cc(C)c(NC(=O)CCc2ccccc2)cn1 the results were EphB4 ephrin blk -0.2, GALR2 ag 0.3, Rev-RRE block 37.8*, GALR2 antag 3.7, S1P2 ag -4.2 and S1P2 antag 0.4.
For CN(C)c1ccc(/C=C/C(O)=C2/C(=O)N(C)C3(C)CC2c2ccccc2O3)cc1 (stereo not drawn) the results were EphB4 ephrin blk 4.2, GALR2 ag 4.3, Rev-RRE block 121.1*[fluorescence artefact?], GALR2 antag 8.3, S1P2 ag -2.2 and S1P2 antag 69.1*.
